Results on 15 compounds are retold here after ChEMBL document CHEMBL1141081, “Discovery and characterization of aminopiperidinecoumarin melanin concentrating hormone receptor 1 antagonists” (J Med Chem, 2005).

Data set [1] concerns the target T1, Melanin-concentrating hormone receptor 1 (Homo sapiens, UniProt Q99705). Put plainly: Inhibition of melanin concentrating hormone receptor 1 mediated [Ca2+] release in IMR-32 cells in Ca+2 release cell assay. The format is functional, cell-based.
In data set [2] the target is T1, Melanin-concentrating hormone receptor 1. Put plainly: Inhibitory concentration aganist melanin concentrating hormone receptor 1 expressed in IMR-32 cells using [125I]MCH. It is filed as cell-based.
A short description of data set [3]: Brain area under concentration curve after peroral administration in lean mouse at a dose of 10 mg/kg. To be noted: in vivo, po. More on the design: dose 10 mg/kg, route oral. It is filed as ADME, organism-based.
The nature of data set [4]: Plasma area under concentration curve after peroral administration in lean mouse at a dose of 10 mg/kg. The note with it: po. It is filed as ADME, organism-based. More on the design: dose 10 mg/kg, route oral.
Data set [5] can be described thus: Plasma area under concentration curve after oral administration in diet-induced obese mouse at a dose of 10 mg/kg for 0-24 hr period,n=3. It is filed as ADME, organism-based. Details: time < 24 hr, dose 10 mg/kg, route oral. A digest of the protocol:
(§1)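 Diet-induced obese mice were given a single oral dose of 10 mg/kg. Plasma and brain were sampled over 24 h. […] Values are mean ± SEM, n = 3.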

Data set [6] in a line: Maximum concentration in diet-induced obese mouse brain at 10 mg/kg oral administration; n=3. More on the design: dose 10 mg/kg, route oral. The format is ADME, organism-based. The procedure, abridged:
as §1

Data set [7] in a line: Half-life after oral administration. To be noted: dog, in vivo. It is filed as ADME, organism-based, Canis lupus familiaris.
A short description of data set [8]: Half-life after iv administration at a dose 2.5 mg/kg. It is filed as ADME, organism-based, Canis lupus familiaris. More on the design: dose 2.5 mg/kg, route intravenous. To be noted: dog, in vivo. The procedure, abridged:
(§2)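 Male beagle dogs received a single intravenous bolus of 2.5 mg/kg. Plasma was sampled to derive half-life, Cmax, plasma clearance and AUC0-∞. Values are mean ± SEM.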

The target in data set [9] is Adrenergic receptor alpha-1 (Homo sapiens) (UniProt P35348+P25100+P35368). Put plainly: Non-selective inhibition against adrenergic-alpha-1 receptor at 10 uM. The format is protein assay.
Data set [10] deals with Dopamine receptor (Homo sapiens) (UniProt P14416+P35462+P21918+P21917+P21728). Put plainly: Non-selective inhibition against dopamine receptor at 10 uM. The format is protein assay.
The nature of data set [11]: Bioavailability after oral administration. It is filed as ADME, organism-based, Canis lupus familiaris. The note with it: dog, in vivo, read-out: Activity.
The nature of data set [12]: Drug concentration in brain 1 hr after final dose of 10 mg/kg, administered orally. More on the design: dose 10 mg/kg, route oral. The format is ADME, organism-based. To be noted: mouse, po, read-out: Activity. A digest of the protocol:
(§3)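 Diet-induced obese mice were dosed orally at 10 or 30 mg/kg b.i.d. for 13 days. Body weight was expressed as % change from vehicle controls. Plasma (μg/mL) and brain (μg/g) drug levels were measured 1 h after the final dose. Values are mean ± SEM, n = 3.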

Data set [13] is described as follows: Drug concentration in plasma 1 hr after final dose of 10 mg/kg administered orally. It is filed as ADME, organism-based. More on the design: dose 10 mg/kg, route oral. To be noted: mouse, po, read-out: Activity. A digest of the protocol:
as §3

The nature of data set [14]: Drug concentration in plasma 1 hr after final dose of 30 mg/kg administered orally. Details: dose 30 mg/kg, route oral. The note with it: mouse, po, read-out: Activity. The format is ADME, organism-based. A digest of the protocol:
as §3

Data set [15] can be described thus: Plasma concentration after intravenous infusion at a dose of 8 mg/kg/30 min. The format is ADME, organism-based, Canis lupus familiaris. More on the design: route intravenous. To be noted: dog, read-out: Activity.
Data set [16] can be described thus: Plasma concentration after intravenous infusion at a dose of 26 mg/kg/30 min. The note with it: dog, read-out: Activity. The format is ADME, organism-based, Canis lupus familiaris. More on the design: route intravenous.
Data set [17] can be described thus: Plasma concentration after intravenous infusion at a dose of 80 mg/kg measured after approximately 12 min. It is filed as ADME, organism-based, Canis lupus familiaris. More on the design: dose 80 mg/kg, route intravenous. To be noted: dog, read-out: Activity.
Data set [18] is described as follows: Plasma area under curve after oafter iv administration at a dose 2.5 mg/kg. It is filed as ADME, organism-based, Canis lupus familiaris. More on the design: dose 2.5 mg/kg, route intravenous. To be noted: dog, in vivo. A digest of the protocol: as §2
The target of data set [19] is Voltage-gated inwardly rectifying potassium channel KCNH2 (Homo sapiens, UniProt Q12809). Put plainly: Inhibition of human potassium channel HERG.
Voltage-gated inwardly rectifying potassium channel KCNH2, sequence (Q12809 whole entry): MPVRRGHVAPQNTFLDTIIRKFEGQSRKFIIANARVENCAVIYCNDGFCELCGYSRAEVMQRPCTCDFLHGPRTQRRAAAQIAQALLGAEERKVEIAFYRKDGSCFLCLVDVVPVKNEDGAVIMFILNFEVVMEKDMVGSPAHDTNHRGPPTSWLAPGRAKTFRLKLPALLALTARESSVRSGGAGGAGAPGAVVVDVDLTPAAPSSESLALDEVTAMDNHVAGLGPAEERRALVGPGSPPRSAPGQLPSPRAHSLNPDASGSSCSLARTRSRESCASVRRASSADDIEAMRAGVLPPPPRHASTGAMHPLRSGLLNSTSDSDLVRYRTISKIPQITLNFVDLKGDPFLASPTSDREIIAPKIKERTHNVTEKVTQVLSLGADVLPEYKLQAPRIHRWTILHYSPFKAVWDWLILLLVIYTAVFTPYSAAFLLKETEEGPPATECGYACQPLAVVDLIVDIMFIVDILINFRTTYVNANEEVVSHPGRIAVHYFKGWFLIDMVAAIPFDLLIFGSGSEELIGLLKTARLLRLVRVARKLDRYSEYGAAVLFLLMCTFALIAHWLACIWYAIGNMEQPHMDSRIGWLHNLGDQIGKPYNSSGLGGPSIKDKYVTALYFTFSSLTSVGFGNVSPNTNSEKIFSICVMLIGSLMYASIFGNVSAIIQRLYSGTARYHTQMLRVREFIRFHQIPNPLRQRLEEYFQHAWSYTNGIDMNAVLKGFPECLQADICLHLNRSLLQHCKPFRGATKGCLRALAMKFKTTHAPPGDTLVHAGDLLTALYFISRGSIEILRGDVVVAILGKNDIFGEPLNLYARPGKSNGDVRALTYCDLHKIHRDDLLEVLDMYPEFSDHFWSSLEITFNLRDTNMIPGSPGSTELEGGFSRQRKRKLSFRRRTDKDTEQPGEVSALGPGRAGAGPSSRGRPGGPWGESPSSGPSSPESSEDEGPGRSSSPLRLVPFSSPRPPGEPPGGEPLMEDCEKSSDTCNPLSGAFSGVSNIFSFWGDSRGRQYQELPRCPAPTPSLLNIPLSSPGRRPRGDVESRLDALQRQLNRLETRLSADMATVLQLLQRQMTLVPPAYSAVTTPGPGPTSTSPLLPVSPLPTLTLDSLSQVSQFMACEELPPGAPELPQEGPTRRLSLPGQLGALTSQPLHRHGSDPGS
Data set [20] is described as follows: Plasma clearance after iv administration at a dose 2.5 mg/kg. It is filed as ADME, organism-based, Canis lupus familiaris. More on the design: dose 2.5 mg/kg, route intravenous. To be noted: dog, read-out: Clp (converted). A digest of the protocol:
as §2

Data set [21] in a line: Concentration in diet-induced obese mouse brain 12 h after 10 mg/kg oral administration. The format is ADME, organism-based. More on the design: dose 10 mg/kg, route oral. To be noted: read-out: C12h. A digest of the protocol:
as §1

Data set [22] can be described thus: Peak plasma concentration after oral administration. It is filed as ADME, organism-based, Canis lupus familiaris. More on the design: route oral. The note with it: dog.
Data set [23] is described as follows: Peak plasma concentration after iv administration at a dose 2.5 mg/kg. The format is ADME, organism-based, Canis lupus familiaris. More on the design: dose 2.5 mg/kg, route intravenous. To be noted: dog. The procedure, abridged: as §2
Data set [24] concerns Mus musculus. Put plainly: Drug concentration in brain 1 hr after final dose of 10 mg/kg, administered orally. To be noted: po.
Data set [25] relates to Mus musculus. Put plainly: Percent change in body weight after oral administration at a dose of 10 mg/kg b.i.d. as compare to vehicle (1% Tween-80 in water) observed for 13 days.
The subject of data set [26] is Mus musculus. Put plainly: Percent change in body weight after oral administration at a dose of 30 mg/kg b.i.d. as compare to vehicle (1% Tween-80 in water) observed for 13 days.
Data set [27] has as its system Mus musculus. Description: Percent change in body weight after oral administration at a dose of 30 mg/kg b.i.d. as compare to vehicle (1% Tween-80 in water) observed for 28 days.
For data set [28], the system named is Mus musculus. Description: Percent change in body weight after oral administration at a dose of 10 mg/kg b.i.d. as compare to vehicle (1% Tween-80 in water) observed for 28 days.
A short description of data set [29]: Brain area under concentration curve after oral administration in diet-induced obese mouse at a dose of 10 mg/kg for 0-24 hr period, n=3. The format is ADME, organism-based. Details: time < 24 hr, dose 10 mg/kg, route oral. To be noted: in vivo. The procedure, abridged:
as §1

A short description of data set [30]: Plasma area concentration under curve after peroral administration in lean mouse at a dose of 10 mg/kg. To be noted: po. Details: dose 10 mg/kg, route oral. The format is ADME, organism-based. A digest of the protocol:
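Single oral dose of 10 mg/kg given to lean mice. Plasma exposure is expressed as AUC, and brain AUC was measured alongside it. Interanimal variability was below 25% for all values.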

Data set [31] is described as follows: Plasma concentration at the end of the first infusion in dog cardiovascular assay; value is in between 1.36-1.43. The note with it: iv. It is filed as ADME, Canis lupus familiaris.
Data set [32] is described as follows: Plasma concentration at the end of the first infusion in dog cardiovascular assay; value is in between 2.75-2.93. The format is ADME, Canis lupus familiaris. The note with it: iv.

pIC50: −log10 of the molar value. Values joined by “and” are separate entries in the source; they are usually repeats but may differ in a detail not shown here. Equal entries are not always repeated.

T1 sequence (Q99705 whole entry): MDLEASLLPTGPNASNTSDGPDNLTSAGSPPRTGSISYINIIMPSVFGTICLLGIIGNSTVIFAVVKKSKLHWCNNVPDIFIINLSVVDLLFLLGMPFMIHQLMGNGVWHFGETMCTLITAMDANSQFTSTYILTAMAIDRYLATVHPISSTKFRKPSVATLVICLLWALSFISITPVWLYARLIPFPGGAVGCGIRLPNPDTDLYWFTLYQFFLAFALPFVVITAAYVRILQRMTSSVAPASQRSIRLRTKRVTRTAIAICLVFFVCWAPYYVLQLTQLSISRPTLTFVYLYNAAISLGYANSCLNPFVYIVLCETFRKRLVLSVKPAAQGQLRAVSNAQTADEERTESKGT

In the case of `O=c1cc(NC2CCN(Cc3ccc4ncoc4c3)CC2)c2cc(Cl)ccc2o1`, the pIC50 (commonly −log10 of the IC50, conventionally taken in molar units) in [1] was 6.34; in data set [2], 7.12.
As to `O=c1cc(NC2CCN(Cc3ccc4cc[nH]c4c3)CC2)c2cc(Cl)ccc2o1`, the pIC50 was 7.55 in [1] and 7.62 in data set [2].
In the case of `COc1ccc2oc(O)c/c(=N\C3CCN(C/C=C/c4ccccc4)CC3)c2c1`, the negative logarithm of the IC50 (pIC50) in data set [1] was 7.36; in data set [2] it was 8.40. The AUC in data set [3] turned out to be 0.43 µg·h/g; in data set [4], 980 ng·h/mL.
For the compound `O=c1cc(NC2CCN(Cc3ccc4c(c3)OCO4)CC2)c2cc(Cl)ccc2o1`, the figures for the negative-log IC50 (pIC50) in data set [1], in data set [2] and in data set [19] were 7.55, 8.70 and 5.65, respectively. Further, in [5], the AUC at 24 h came out at 6350 ng·h/mL. Also, the Cmax – broadly, the peak of the concentration-time curve – was 454 ng/g in [6], 200 ng/mL in data set [22] and 1600 ng/mL in data set [23]. Also, the half-life (usually the time in which the quantity being followed falls by half) in data set [7] is 4.4 h; in data set [8], 3.9 h. Besides, the inhibition – broadly, the change of the read-out against control, counted positive when it falls – in data set [9] was 75% and 69%; in data set [10], 60%. Besides, the bioavailability in data set [11] was determined as 48%. Further, the concentration at 1 h in data set [12] came out at 2210 ng/g; in data set [13], 2000 ng/mL; in data set [14], 6010 ng/mL; in data set [24], 6460 ng/g. In addition, the concentration at 0.5 h in data set [15] was 3330 ng/mL; in data set [16] it was 11800 ng/mL. Also, the concentration at 0.2 h in data set [17] amounted to 19900 ng/mL. The AUC in [18] was 2660 ng·h/mL. Further, in data set [20], the clearance was 15.8 mL/min/kg. In [21], the concentration at 12 h was found to be 175 ng/g. Moreover, the “% change” value in [25] is given as -6.9%; in [26], -18.2%; in data set [27], -31%; in data set [28], -16%.
`O=c1cc(NC2CCN(Cc3ccc4[nH]ccc4c3)CC2)c2cc(Cl)ccc2o1`: the values for the negative logarithm of the IC50 (pIC50) in data set [1] and in data set [2] were 7.20 and 8.15, respectively. In [29], this compound yielded an AUC of 1.18 µg·h/g. Also, in data set [5], the AUC at 24 h worked out at 2870 ng·h/mL. The compound further yielded a Cmax in [6] of 182 ng/g. In data set [21], the concentration at 12 h was 18 ng/g.
With `Cn1ccc2ccc(CN3CCC(/N=c4\cc(O)oc5ccc(Cl)cc45)CC3)cc21`, the pIC50 was 6.79 in [1] and 7.22 in data set [2].
Regarding `O=c1cc(NC2CCN(C/C=C/c3ccccc3)CC2)c2ccccc2o1`, the negative-log IC50 (pIC50) in data set [1] is 5.98; in data set [2], 6.72.
For the compound `O=c1cc(NC2CCN(C/C=C/c3ccccc3)CC2)c2cc(Cl)ccc2o1`, the pIC50 was 6.68 in [1] and 8.05 in [2]. For the same compound, the AUC in [3] came out at 2.6 µg·h/g; in data set [30], 1920 ng·h/mL.
For the compound `COc1ccc2oc(O)c/c(=N\C3CCN(Cc4ccc5c(c4)OCO5)CC3)c2c1`, in data set [1], the pIC50 was 7.96. For the same compound, the Activity in [31] and in data set [32] was 2.84 µg/mL each time.
On to `O=c1cc(NC2CCN(Cc3ccc4c(c3)CCO4)CC2)c2cc(Cl)ccc2o1`, for which the pIC50 in [1] was 7.39; in data set [2] it was 7.57. In [29], the AUC was 0.449 µg·h/g. The compound further gave an AUC at 24 h in data set [5] of 621 ng·h/mL. The compound also yielded a Cmax in data set [6] of 294 ng/g.
For `O=c1cc(NC2CCN(Cc3ccc4ccccc4c3)CC2)c2cc(Cl)ccc2o1`, the pIC50 is 7.04 in data set [1] and 7.68 in [2].
In the case of `O=c1cc(NC2CCN(Cc3ccc4sccc4c3)CC2)c2cc(Cl)ccc2o1`, the results for the pIC50 in [1] and in data set [2] were 6.72 and 8.22, respectively.
Take `O=c1cc(NC2CCN(Cc3ccc4c(c3)OC(F)(F)O4)CC2)c2cc(Cl)ccc2o1`: the pIC50 was 6.24 in data set [1] and 7.72 in data set [2].
Regarding `O=c1cc(NC2CCN(Cc3ccc4ocnc4c3)CC2)c2cc(Cl)ccc2o1`, the results for the pIC50 in data set [1] and in [2] were 6.79 and 8.52, respectively. For the same compound, the AUC in data set [29] was 0 µg·h/g.
For the compound `CC(C)(C)c1ccc(CN2CCC(/N=c3\cc(O)oc4ccc(Cl)cc34)CC2)cc1`, the pIC50 in data set [1] is under 5.00.
